Data set [1] in a line: Cytotoxicity against mouse EAC cells assessed as dead cells at 25 uM after 24 hrs by trypan blue dye exclusion method relative to control. In kind it is functional, Ehrlich. An outline of the steps:
(§1)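 EAC cells came from ascitic fluid of female Swiss albino mice 7-8 days after inoculation and were washed in HEPES-buffered Hanks' salt solution. They were preincubated 24 h in RPMI 1640 with 10% fetal calf serum at 2 × 10⁵ cells/ml, 37 °C, 5% CO₂. Cells were then exposed to drug for 24 h, PBS-washed and counted by trypan blue exclusion. Survival = viable T/C × 100; triplicate mean.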

Data set [2] can be described thus: Cytotoxicity against mouse EAC cells assessed as dead cells at 50 uM after 24 hrs by trypan blue dye exclusion method relative to control. In kind it is functional, Ehrlich. An outline of the steps: as §1
A short description of data set [3]: Antioxidant activity assessed as inhibition of ABTS radical cation generation at 1 mg/ml by colorimetric method relative to control. Format: physicochemical. An outline of the steps:
(§2)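 ABTS radical cation solution read at 734 nm. Test samples were added as a 1 mg/ml solution in MeOH/buffer (1:1 v/v); ascorbic acid (2 mM solution) and curcumin (1 mg/ml) were the standards. % inhibition = (Acontrol − Atest)/Acontrol × 100. Blank was solvent without ABTS.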

Data set [4] can be described thus: Cytotoxicity against mouse EAC cells assessed as dead cells at 100 uM after 24 hrs by trypan blue dye exclusion method relative to control. Format: functional, Ehrlich. An outline of the steps:
as §1

Data set [5] is described as follows: Antitumor activity against mouse EAC cells allografted in Swiss albino mouse assessed as tumor growth inhibition at 75 mg/kg, po administered for 21 days measured 21 day post dose relative to control. Format: functional. The note with it: Ehrlich, 504 h, read-out: TGI. Put shortly: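 EAC was kept by i.p. passage in female Swiss albino mice. Washed ascitic cells (5 × 10⁵ viable per 0.1 ml saline) were injected s.c. At 50–100 mm³, mice were split into groups of 10 and given compound 75 mg/kg orally in CMC for 21 consecutive days; controls got saline 5 ml/kg. Tumor size was read at day 0 and day 21. Inhibition was derived from ΔT/ΔC × 100.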

The nature of data set [6]: Antioxidant activity assessed as inhibition of ABTS radical cation generation at 2 mM by colorimetric method relative to control. Format: physicochemical. The note with it: 2000 µM. An outline of the steps:
as §2

`COc1ccc(/C=C2\CCCc3c2nc(N)c(C#N)c3-c2ccc(OC)c(OC)c2)cc1OC`: the Activity worked out at 24.9% in data set [1], 45.1% in data set [2] and 84.2% in data set [4]. The “inhibition (INH)” value in data set [3] was 9.73%.
`CCN1C/C(=C\c2ccc(OC)cc2)C2=NN(c3nc(-c4ccc(Cl)cc4)cs3)C(c3ccc(OC)cc3)C2C1` (stereo not given): the figures for the Activity in data set [1], in data set [2] and in data set [4] were 98.3%, 100% and 100%, respectively. Also, the inhibition in vivo at 75 mg/kg in data set [5] was 82%. The “inhibition (INH)” value in data set [3] is listed as 82.6%.
On to `COc1cc(/C=C2\CCCc3c2nc(N)c(C#N)c3-c2ccc(O)c(OC)c2)ccc1O`, for which the Activity in data set [1] is given as 60.2%; in data set [2], 84%; in data set [4] it was 99.7%. For the same compound, in data set [5], the inhibition in vivo at 75 mg/kg was determined as 80%. Moreover, the “inhibition (INH)” value in data set [3] is recorded as 46.6%.
The like results for `COc1ccc(/C=C/C2=NN(C(N)=S)C(c3ccc(OC)cc3)C2)cc1` (stereo not given) were, in that order, 28.7%, 57.5%, 98%, 76% and 84.52%.
`COc1ccc(/C=C/C2=NN(c3nc(-c4ccccc4)cs3)C(c3ccc(OC)cc3)C2)cc1` (stereo not given): the Activity in data set [1] was 30.4%; in data set [2] it was 61.6%; in data set [4], 98.3%. In addition, the inhibition in vivo at 75 mg/kg in data set [5] is 65%. Moreover, the “inhibition (INH)” value in data set [3] worked out at 76%.
Taken in the same sequence, the figures for `COc1ccc(/C=C2\CN(C)CC3C2=NN(c2nc(-c4ccc(Cl)cc4)cs2)C3c2ccc(OC)cc2)cc1` (stereo not given) were 29.2%, 58%, 97.9%, 70% and 69.56%.
As to `COc1cc(/C=C/C(=O)CC(=O)/C=C/c2ccc(O)c(OC)c2)ccc1O` [CURCUMIN], the “inhibition (INH)” value in data set [3] is reported as 86.6%.
Take `COc1ccc(/C=C2\CCCC3C2=NN(C2=NC(=O)/C(=C/c4ccc(Br)cc4)S2)C3c2ccc(OC)cc2)cc1` (stereo not given): the Activity in data set [1] was 22%; in data set [2], 43.8%; in data set [4], 81.6%. Besides, the “inhibition (INH)” value in data set [3] stood at 5.21%.
Regarding `N#Cc1c(N)nc2c(c1-c1ccc(O)cc1)CCC/C2=C\c1ccc(O)cc1`, the Activity was 21.7% in data set [1], 43.4% in data set [2] and 81% in data set [4]. Also, the “inhibition (INH)” value in data set [3] worked out at 8.69%.
Consider `O=C1O[C@H]([C@@H](O)CO)C(O)=C1O` [ASCORBIC ACID], for which, in data set [6], the “inhibition (INH)” value amounted to 88.34%.
`CCN1C/C(=C\c2ccc(OC)cc2)C2=NN(C(N)=S)C(c3ccc(OC)cc3)C2C1` (stereo not given): the Activity in data set [1] is 31.7%; in data set [2], 66.5%; in data set [4], 99%. In data set [5], the inhibition in vivo at 75 mg/kg amounted to 77%. The “inhibition (INH)” value in data set [3] came out at 88.17%.
With `CCN1C/C(=C\c2ccc(OC)cc2)C2=NN(c3nc(-c4ccccc4)cs3)C(c3ccc(OC)cc3)C2C1` (stereo not given), the Activity in data set [1] amounted to 27.8%; in data set [2] it was 50.2%; in data set [4] it was 95.4%. In addition, the “inhibition (INH)” value in data set [3] was 60.52%.
For the compound `COc1ccc(/C=C2\CCC3C2=NN(c2nc(-c4ccc(Cl)cc4)cs2)C3c2ccc(OC)cc2)cc1` (stereo not given), the Activity in data set [1] is 25%; in data set [2], 47.1%; in data set [4], 93.5%. Also, the “inhibition (INH)” value in data set [3] is 27.47%.
For the compound `COc1ccc(/C=C2\CCCC3C2=NN(C2=NC(=O)/C(=C/c4ccc(Cl)cc4)S2)C3c2ccc(OC)cc2)cc1` (stereo not given), the values for the Activity in data set [1], in data set [2] and in data set [4] were 23.8%, 46% and 84%, respectively. In addition, in data set [3], the “inhibition (INH)” value is on record as 25.73%.
The like results for `COc1ccc(/C=C2\CCCC3C2=NN(C2=NC(=O)/C(=C/c4ccc(OC)c(OC)c4)S2)C3c2ccc(OC)cc2)cc1` (stereo not given) were, in that order, 20.4%, 40%, 75.8% and 19.13%.

These data come from ChEMBL document CHEMBL3612035, “Synthesis and biological evaluation of new curcumin analogues as antioxidant and antitumor agents: molecular modeling study” (Eur J Med Chem, 2015).
